The values that follow come from ChEMBL document CHEMBL4346686, “Discovery and biological evaluation of novel androgen receptor antagonist for castration-resistant prostate cancer” (Eur J Med Chem, 2019).

Residue numbers refer to the chain shown, from its start.

For data set [1], the system named is VCaP. As to the kind of experiment: Antiproliferative activity against human VCaP cells assessed as reduction in cell viability incubated for 6 days by CCK8 assay. The format is functional, cell-based. The note with it: 144 h. In a few lines:
(§1)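 Cells seeded (2×10^4 per well for VCaP, 1–3×10^3 for the others) and compound added after 24 h as a 9-point, 3-fold serial dilution. Exposure 6 days, then CCK-8 for 1–4 h and absorbance at 450 nm. IC50 from curve fit, mean of at least two independent experiments run in duplicate.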
(Tetrazolium dyes change colour on reduction, which living cells bring about.)

A further data set relates to PC-3. As to the kind of experiment: Antiproliferative activity against human PC3 cells assessed as reduction in cell viability incubated for 6 days by CCK8 assay. The format is functional, cell-based. The note with it: PC-3, 144 h. In a few lines: as §1
A further data set addresses T1, Androgen receptor (Homo sapiens, UniProt P10275).
T1 sequence (P10275 whole entry): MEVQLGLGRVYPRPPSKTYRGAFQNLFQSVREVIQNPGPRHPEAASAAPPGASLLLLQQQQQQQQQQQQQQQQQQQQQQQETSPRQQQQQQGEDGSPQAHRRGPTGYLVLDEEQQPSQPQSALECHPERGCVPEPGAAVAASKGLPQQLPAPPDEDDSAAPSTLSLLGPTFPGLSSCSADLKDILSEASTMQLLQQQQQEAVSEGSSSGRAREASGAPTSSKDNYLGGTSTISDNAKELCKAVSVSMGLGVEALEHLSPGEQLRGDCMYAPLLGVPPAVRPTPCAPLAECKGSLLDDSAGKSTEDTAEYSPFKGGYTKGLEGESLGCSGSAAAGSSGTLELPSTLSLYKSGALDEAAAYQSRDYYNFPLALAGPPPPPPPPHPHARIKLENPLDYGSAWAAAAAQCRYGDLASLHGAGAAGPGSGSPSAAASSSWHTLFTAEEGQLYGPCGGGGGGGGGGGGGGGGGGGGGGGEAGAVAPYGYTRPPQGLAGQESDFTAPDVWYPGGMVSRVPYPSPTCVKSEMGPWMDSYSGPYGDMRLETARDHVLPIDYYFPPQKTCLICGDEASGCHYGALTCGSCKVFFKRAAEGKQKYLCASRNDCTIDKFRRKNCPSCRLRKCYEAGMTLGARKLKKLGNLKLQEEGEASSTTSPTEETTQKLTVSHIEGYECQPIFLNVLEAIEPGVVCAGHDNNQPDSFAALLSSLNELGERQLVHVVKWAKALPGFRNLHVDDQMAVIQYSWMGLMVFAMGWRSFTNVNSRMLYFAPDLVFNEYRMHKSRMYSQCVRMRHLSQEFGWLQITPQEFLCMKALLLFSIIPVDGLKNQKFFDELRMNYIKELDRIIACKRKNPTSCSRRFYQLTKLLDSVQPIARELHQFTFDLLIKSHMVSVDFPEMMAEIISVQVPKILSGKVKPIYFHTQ
The format is cell-based, LNCaP.

The test system of data set [2] is T2, Androgen receptor (Homo sapiens), P10275 [F877L].
T2 sequence (whole entry): T1 sequence (P10275 whole entry) with F877L
As to the kind of experiment: Antagonist activity against human AR F876L mutant expressed in human PC3 cells assessed as inhibition of 1 nM R1881-induced transactivation incubated for 24 hrs by dual luciferase reporter gene assay. The format is cell-based. Summed up:
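PC-3 cells in DMEM/F12 (1:1) with 5% charcoal-stripped FBS, cotransfected with 50 ng F876L AR plasmid and 50 ng AR luciferase reporter per well. 24 h post-transfection, compound plus 1 nM R1881 for 24 h. Firefly luminescence normalized to Renilla; mean ± SEM, n = 3.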

Data set [3] is described as follows: Cmax in Sprague-Dawley rat at 30 mg/kg, po measured at 0.5 hrs by LC-MS/MS analysis. The format is ADME, organism-based. The arrangement: dose 30 mg/kg, route oral. Conditions: in vivo. Summed up: (§2)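 Male SD rats (N = 3), single oral 30 mg/kg in PEG200/DMA (9:1, v/v). Blood from retrobulbar vein at 0–24 h; heparinized plasma, protein precipitation with methanol, LC-MS/MS quantitation; parameters by non-compartmental analysis.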

Data set [4] is described as follows: Half life in Sprague-Dawley rat at 30 mg/kg, po measured upto 24 hrs by LC-MS/MS analysis. The format is ADME, organism-based. The note with it: in vivo. Summed up:
as §2

Data set [5] deals with VCaP. As to the kind of experiment: Antitumor activity against human VCaP cells xenografted in BALB/c nude mouse assessed as inhibition of tumor growth at 30 mg/kg, po qd administered for 40 days relative to control. The format is functional. The note with it: Mus musculus, VCaP, po, 960 h; read-out: TGI. Summed up:
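Male BALB/c nude mice, 5 weeks old, s.c. 1 × 10^7 VCaP cells in DMEM/Matrigel (1:1). Castrated under Nembutal at 150–200 mm3 and randomized (n = 8–10). Once tumors regrew to 200–350 mm3, oral 30 mg/kg qd for 40 days. TGI = [1 − (T − T0)/(C − C0)] × 100 from mean tumor volumes on first and last treatment days.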
Background: In xenograft studies the graft and the host belong to different species.

A short description of data set [6]: Toxicity in BALB/c nude mouse xenografted with human VCaP cells assessed as weight loss at 30 mg/kg, po qd administered for 40 days relative to control. The format is organism-based. Conditions: in vivo, 960 h.
Data set [7] concerns the target T3, Androgen receptor (Homo sapiens) (UniProt P10275).
T3 sequence (whole entry): T1 sequence (P10275 whole entry)
As to the kind of experiment: Antagonist activity at androgen receptor in human VCaP cells assessed as inhibition of R1881-induced FKBP5 mRNA expression after 24 hrs by qRT-PCR analysis. The format is cell-based. Summed up:
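VCaP cells held 48 h in DMEM with 5% charcoal-stripped FBS, then 24 h with compound plus 0.2 nM R1881. TRIzol RNA extraction, cDNA synthesis, qRT-PCR for the target mRNA normalized to GAPDH; mean ± SD, n = 3.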

For orientation: IC50 means the concentration needed to halve the response being measured. By Cmax is commonly meant the highest concentration seen after dosing. Usually half-life stands for the time needed for the level to fall by half in the phase considered. High values mean slow decline, low ones rapid decline. On to `Cc1ccc(-c2c(C)noc2C)cc1Nc1ccc(C#N)c(Cl)c1`, for which the IC50 is 700 nM in the data set on VCaP [1], 23300 nM with PC-3 and 641 nM against Androgen receptor. For the same molecule, the Activity result in data set [2] is “Dose-dependent effect”; in data set [6], “Non-Toxic”; in data set [7] it was “Dose-dependent effect”. Moreover, in [3], the peak level (Cmax) was 2320 ng/mL. In data set [4], the half-life is 4.4 h. Further, in the data set with VCaP [5], the inhibition in vivo at 30 mg/kg stood at 44.7%.
